Data on 19 compounds can be found in ChEMBL document CHEMBL4020814, “Synthesis, Binding Mode, and Antihyperglycemic Activity of Potent and Selective (5-Imidazol-2-yl-4-phenylpyrimidin-2-yl)[2-(2-pyridylamino)ethyl]amine Inhibitors of Glycogen Synthase Kinase 3” (J Med Chem, 2017).

Broadly, the IC50 is the concentration at which inhibition is half-maximal. As usually defined, the EC50 is the concentration needed to bring the measured effect to its halfway point. Broadly, the half-life is how long it takes for the measured level to halve.

A value given as a limit tells only on which side of the number the result lay.

The nature of data set [1]: Inhibition of human GSK3 using biotin-CREB peptide substrate after 1 hr by scintillation counting method.
The nature of data set [2]: Inhibition of GSK3 expressed in CHO-IR cells expressing human insulin receptor assessed as glycogen synthase activation after 30 mins by filter paper assay. Format: cell-based, Cavia porcellus.
The nature of data set [3]: Plasma concentration in diabetic db/db mouse at 30 mg/kg administered at 4.5 and 0.5 hrs prior to oral glucose challenge measured 20 mins post second dose.
The nature of data set [4]: Stability in human liver microsomes assessed as half life. It is filed as ADME, microsome.
For another data set, the system named is Rattus norvegicus. Nature of the data set: Antidiabetic activity in diabetic ZDF fa/fa rat assessed as reduction in plasma glucose AUC at 8 mg/kg administered 4.5 and 0.5 hrs prior to oral glucose challenge by oral glucose tolerance test. Format: functional. Set-up: scale not given: the % may be the effect or the level left. In a few lines:
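Obese 10-week-old ZDF (fa/fa) rats, n = 8/group, fasted overnight, given 8 mg/kg orally at 4.5 and 0.5 h before oral glucose challenge. Efficacy is the percent reduction in plasma glucose AUC versus untreated animals. Formulations were 15% captisol, 1% CMC or water with pH adjusted.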

A short description of data set [5]: Oral bioavailability in diabetic ZDF fa/fa rat at 8 mg/kg administered 4.5 and 0.5 hrs prior to oral glucose challenge. Format: ADME, organism-based. The conditions noted are these: in vivo.
Data set [6] in a line: Half life in diabetic ZDF fa/fa rat at 8 mg/kg administered 4.5 and 0.5 hrs prior to oral glucose challenge. It is filed as ADME, organism-based. Particulars: in vivo.
A short description of data set [7]: Stability in rat liver microsomes assessed as half life. It is filed as ADME, microsome. For orientation: Liver microsomes are vesicles of endoplasmic reticulum, rich in cytochrome P450 enzymes.
The nature of data set [8]: Stability in dog liver microsomes assessed as half life. Format: ADME, Canis lupus familiaris, microsome.
The species entered for another data set is Mus musculus. Nature of the data set: Antidiabetic activity in diabetic db/db mouse assessed as time required for improved glucose disposal by oral glucose tolerance test. Format: functional. The method in brief:
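db/db mice, 6–8 per group, fasted ~6 h (food removed 3 h before prebleed), dosed orally at −4.5 and −0.5 h relative to oral glucose (vehicle 10% captisol). Tail-snip blood glucose was read by glucometer or analyzer; plasma insulin was measured by ELISA.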

Data set [9] is described as follows: Inhibition of GSK3 in Sprague-Dawley rat primary hepatocytes assessed as assessed as glycogen synthase activation after 30 mins.
Data set [10] concerns the target Glycogen synthase kinase-3 alpha (Homo sapiens, UniProt P49840). Nature of the data set: Inhibition of human GSK3alpha using biotin-CREB peptide substrate after 1 hr by scintillation counting method.
Data set [11] deals with Cyclin-dependent kinase 1 (Homo sapiens, UniProt P06493). Nature of the data set: Inhibition of human CDC2 using biotin histone H1 peptide substrate after 1 hr by scintillation counting method.
Cyclin-dependent kinase 1, sequence (P06493 whole entry): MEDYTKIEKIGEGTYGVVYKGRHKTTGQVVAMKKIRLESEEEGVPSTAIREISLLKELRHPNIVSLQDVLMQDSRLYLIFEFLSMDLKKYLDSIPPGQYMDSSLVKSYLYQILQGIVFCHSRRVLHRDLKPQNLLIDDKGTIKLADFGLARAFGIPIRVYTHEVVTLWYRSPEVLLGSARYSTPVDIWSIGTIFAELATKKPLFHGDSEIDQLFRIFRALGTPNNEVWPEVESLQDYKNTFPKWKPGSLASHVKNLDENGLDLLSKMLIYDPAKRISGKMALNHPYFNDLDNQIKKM
Data set [12] concerns the target Mitogen-activated protein kinase 1 (Homo sapiens, UniProt P28482). Nature of the data set: Inhibition of human ERK2 using myelin basic protein substrate after 1 hr by scintillation counting method.
The target of data set [13] is RAC-alpha serine/threonine-protein kinase (Homo sapiens, UniProt P31749). Nature of the data set: Inhibition of human AKT1/PKB using phospho-AKT peptide substrate after 1 hr by scintillation counting method.
RAC-alpha serine/threonine-protein kinase, sequence (P31749 whole entry): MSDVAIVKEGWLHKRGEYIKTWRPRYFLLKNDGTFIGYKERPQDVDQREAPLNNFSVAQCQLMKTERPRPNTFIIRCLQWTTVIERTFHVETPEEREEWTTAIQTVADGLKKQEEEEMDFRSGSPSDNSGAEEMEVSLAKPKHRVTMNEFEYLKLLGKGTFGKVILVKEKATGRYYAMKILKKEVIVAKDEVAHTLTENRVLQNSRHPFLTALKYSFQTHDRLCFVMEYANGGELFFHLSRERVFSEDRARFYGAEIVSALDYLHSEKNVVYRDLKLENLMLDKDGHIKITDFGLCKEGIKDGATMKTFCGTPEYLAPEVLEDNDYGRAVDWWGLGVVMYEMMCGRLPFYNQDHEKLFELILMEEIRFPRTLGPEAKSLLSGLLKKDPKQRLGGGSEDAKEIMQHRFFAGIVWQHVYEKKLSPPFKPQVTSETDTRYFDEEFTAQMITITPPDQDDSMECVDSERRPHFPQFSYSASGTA
The target of another data set is Angiopoietin-1 receptor (Homo sapiens, UniProt Q02763).
Angiopoietin-1 receptor, sequence (Q02763 whole entry): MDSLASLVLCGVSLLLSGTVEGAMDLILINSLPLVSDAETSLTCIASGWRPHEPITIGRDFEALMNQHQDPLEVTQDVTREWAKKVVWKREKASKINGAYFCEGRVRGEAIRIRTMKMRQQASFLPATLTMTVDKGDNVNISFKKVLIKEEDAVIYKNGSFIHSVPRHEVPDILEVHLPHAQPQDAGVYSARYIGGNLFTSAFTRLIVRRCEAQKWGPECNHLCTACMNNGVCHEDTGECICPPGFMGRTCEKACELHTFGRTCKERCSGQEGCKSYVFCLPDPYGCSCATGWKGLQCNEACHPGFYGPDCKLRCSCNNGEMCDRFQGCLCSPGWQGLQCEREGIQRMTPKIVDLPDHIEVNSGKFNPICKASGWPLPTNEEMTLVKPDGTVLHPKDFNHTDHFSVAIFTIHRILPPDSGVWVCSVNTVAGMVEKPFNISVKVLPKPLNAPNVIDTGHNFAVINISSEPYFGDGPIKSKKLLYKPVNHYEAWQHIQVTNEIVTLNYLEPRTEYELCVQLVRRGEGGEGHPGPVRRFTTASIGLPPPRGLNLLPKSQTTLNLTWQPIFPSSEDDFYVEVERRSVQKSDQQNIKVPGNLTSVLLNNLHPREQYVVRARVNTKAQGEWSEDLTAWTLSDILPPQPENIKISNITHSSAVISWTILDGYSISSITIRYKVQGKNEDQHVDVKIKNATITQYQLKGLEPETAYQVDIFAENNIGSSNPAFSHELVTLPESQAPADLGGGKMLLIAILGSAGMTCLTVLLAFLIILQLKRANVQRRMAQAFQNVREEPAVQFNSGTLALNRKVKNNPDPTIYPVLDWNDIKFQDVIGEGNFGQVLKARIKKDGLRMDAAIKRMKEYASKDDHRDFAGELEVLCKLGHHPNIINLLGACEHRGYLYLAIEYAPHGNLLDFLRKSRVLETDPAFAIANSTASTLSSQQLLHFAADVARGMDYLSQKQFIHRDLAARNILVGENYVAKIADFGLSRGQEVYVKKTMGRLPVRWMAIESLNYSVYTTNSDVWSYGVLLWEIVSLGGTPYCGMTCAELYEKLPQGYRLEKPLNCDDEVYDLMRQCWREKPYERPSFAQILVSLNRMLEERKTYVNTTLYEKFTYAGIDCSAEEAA
Data set [14] deals with Vascular endothelial growth factor receptor 1 (Homo sapiens, UniProt P17948).
Vascular endothelial growth factor receptor 1, sequence (P17948 whole entry): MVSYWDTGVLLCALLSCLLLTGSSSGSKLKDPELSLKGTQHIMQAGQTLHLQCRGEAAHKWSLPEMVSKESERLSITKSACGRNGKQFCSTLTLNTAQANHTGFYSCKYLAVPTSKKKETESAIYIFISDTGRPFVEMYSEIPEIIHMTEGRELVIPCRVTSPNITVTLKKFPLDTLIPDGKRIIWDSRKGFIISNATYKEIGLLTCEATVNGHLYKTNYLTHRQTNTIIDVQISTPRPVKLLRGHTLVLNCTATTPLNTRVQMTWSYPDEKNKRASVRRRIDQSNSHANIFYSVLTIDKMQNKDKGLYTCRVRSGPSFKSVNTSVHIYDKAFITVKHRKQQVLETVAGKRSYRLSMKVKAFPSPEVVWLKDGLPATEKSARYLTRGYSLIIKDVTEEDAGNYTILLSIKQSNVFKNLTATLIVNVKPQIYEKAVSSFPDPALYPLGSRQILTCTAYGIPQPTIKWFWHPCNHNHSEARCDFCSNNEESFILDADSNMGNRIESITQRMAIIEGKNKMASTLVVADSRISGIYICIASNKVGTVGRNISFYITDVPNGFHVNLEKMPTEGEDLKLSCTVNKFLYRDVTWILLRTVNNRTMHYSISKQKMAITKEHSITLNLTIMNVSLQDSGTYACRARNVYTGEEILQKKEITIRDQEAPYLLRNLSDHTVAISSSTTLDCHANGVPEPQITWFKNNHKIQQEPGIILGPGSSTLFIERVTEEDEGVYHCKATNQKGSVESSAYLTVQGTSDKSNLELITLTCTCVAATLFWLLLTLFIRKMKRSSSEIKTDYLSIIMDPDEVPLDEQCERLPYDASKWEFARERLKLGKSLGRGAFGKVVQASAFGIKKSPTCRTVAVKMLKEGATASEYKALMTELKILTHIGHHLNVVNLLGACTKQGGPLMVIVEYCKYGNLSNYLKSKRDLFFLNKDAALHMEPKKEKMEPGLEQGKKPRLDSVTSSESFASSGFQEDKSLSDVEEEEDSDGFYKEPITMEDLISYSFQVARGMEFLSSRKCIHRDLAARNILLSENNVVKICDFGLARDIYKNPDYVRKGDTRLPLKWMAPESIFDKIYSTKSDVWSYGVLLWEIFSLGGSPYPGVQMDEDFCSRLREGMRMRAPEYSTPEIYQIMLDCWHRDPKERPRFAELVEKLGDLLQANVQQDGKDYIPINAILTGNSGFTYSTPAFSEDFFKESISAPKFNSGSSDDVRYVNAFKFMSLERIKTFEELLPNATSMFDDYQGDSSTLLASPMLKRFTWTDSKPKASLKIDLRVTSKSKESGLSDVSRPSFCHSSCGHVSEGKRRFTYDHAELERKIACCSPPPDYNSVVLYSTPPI
Data set [15] addresses Vascular endothelial growth factor receptor 2 (Homo sapiens, UniProt P35968).
For data set [16], the target named is Fibroblast growth factor receptor 1 (Homo sapiens, UniProt P11362).
Fibroblast growth factor receptor 1, sequence (P11362 whole entry): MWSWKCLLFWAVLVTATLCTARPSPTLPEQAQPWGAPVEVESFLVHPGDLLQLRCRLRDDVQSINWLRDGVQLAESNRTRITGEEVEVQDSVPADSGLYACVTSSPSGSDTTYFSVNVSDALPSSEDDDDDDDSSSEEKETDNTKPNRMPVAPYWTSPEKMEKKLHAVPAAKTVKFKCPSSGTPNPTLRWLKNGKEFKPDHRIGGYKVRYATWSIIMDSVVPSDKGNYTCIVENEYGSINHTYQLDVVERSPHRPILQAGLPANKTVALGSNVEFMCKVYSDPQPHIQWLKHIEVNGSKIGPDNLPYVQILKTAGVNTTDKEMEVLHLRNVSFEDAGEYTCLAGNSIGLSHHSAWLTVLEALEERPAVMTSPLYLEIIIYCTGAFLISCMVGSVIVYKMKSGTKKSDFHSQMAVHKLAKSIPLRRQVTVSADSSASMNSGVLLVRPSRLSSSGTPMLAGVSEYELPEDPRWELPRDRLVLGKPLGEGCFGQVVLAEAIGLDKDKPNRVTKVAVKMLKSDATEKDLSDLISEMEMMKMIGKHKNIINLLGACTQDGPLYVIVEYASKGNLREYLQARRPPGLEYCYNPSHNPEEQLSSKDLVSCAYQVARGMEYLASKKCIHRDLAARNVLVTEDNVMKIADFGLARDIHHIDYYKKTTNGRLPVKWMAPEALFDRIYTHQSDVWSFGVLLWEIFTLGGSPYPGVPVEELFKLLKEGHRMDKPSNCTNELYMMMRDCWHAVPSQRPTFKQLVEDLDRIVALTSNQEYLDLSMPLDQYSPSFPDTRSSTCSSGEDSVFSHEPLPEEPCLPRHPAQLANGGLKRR
In data set [17] the target is Insulin-like growth factor 1 receptor (Homo sapiens, UniProt P08069).
In another data set the target is Insulin receptor (Homo sapiens, UniProt P06213). Nature of the data set: Inhibition of human insulin receptor tyrosine kinase after 1 hr by scintillation counting method.
The target in data set [18] is T1, Serine/threonine-protein kinase Chk1 (Homo sapiens, UniProt O14757).
T1 sequence (O14757 whole entry): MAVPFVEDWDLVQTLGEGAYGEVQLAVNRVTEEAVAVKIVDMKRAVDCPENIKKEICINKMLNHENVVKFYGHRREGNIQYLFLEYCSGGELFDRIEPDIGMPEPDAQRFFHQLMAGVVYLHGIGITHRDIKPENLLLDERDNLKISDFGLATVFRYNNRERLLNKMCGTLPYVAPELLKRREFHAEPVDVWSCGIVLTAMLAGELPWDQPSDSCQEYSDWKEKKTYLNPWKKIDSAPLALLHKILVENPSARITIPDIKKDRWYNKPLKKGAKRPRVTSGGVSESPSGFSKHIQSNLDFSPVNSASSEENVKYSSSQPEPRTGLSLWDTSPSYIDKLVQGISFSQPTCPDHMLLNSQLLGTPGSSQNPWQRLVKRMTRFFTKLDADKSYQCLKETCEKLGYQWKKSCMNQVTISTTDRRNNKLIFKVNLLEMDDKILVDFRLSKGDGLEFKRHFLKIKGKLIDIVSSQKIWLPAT
Nature of the data set: Inhibition of human CHK1 using biotin-CDC25 peptide substrate after 1 hr by scintillation counting method.

The target of data set [19] is Casein kinase I isoform epsilon (Homo sapiens, UniProt P49674). Nature of the data set: Inhibition of human CK1epsilon using biotin peptide substrate after 1 hr by scintillation counting method.
The nature of data set [20]: Inhibition of human DNA-dependent protein kinase using PI as substrate after 1 hr by scintillation counting method.
Data set [21] can be described thus: Inhibition of human phosphatidylinositol (PI) 3-kinase using PI as substrate after 1 hr by scintillation counting method.
The target of data set [22] is Glycogen synthase kinase-3 beta (Homo sapiens, UniProt P49841). Nature of the data set: Inhibition of human GSK3beta using biotin-CREB peptide substrate after 1 hr by scintillation counting method.
Glycogen synthase kinase-3 beta, sequence (P49841 whole entry): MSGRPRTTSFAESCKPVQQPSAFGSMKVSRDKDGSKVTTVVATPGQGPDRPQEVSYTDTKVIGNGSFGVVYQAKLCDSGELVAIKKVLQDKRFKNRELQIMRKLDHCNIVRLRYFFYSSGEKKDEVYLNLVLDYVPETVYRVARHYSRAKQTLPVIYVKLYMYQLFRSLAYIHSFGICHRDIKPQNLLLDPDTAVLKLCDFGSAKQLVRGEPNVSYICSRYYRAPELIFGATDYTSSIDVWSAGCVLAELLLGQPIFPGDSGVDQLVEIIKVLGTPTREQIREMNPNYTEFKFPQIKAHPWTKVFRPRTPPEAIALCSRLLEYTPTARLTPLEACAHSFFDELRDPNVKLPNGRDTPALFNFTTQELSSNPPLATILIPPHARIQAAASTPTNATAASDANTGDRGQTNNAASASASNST

Mitogen-activated protein kinase 1, sequence (P28482 whole entry): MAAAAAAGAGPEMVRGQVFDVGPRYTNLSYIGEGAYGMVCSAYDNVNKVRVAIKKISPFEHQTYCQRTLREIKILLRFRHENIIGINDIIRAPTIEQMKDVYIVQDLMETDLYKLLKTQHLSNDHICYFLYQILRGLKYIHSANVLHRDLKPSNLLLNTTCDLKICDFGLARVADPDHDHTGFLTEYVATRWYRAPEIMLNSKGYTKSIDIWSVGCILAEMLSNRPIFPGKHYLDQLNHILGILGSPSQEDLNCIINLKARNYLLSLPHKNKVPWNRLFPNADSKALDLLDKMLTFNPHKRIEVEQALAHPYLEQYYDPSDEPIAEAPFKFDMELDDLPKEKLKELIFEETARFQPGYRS

For `CN1CCN(c2cnc(NCCNc3ccc([N+](=O)[O-])c(N)n3)nc2-c2ccc(Cl)cc2Cl)CC1`, in data set [1], the IC50 amounted to 0.006 µM. Also, the EC50 in data set [2] turned out to be 0.05 µM. In addition, in [3] (plasma), the concentration at 20 min was found to be 3000 ng/mL.

`Nc1nc(NCCNc2ncc(CO)c(-c3ccc(Cl)cc3Cl)n2)ccc1[N+](=O)[O-]` yielded an IC50 in data set [1] of 0.007 µM. For the same compound, the EC50 in data set [2] amounted to 0.15 µM. The concentration at 20 min in [3] (plasma) was found to be 12000 ng/mL.

For the compound `N#Cc1ccc(NCCNc2ncc(-n3ccnc3)c(-c3ccc(Cl)cc3Cl)n2)nc1`, half-maximal inhibition in data set [1] (IC50) was put at 0.025 µM. Further, the EC50 in data set [2] stood at 0.79 µM. The concentration at 20 min in data set [3] (plasma) came out at 13000 ng/mL.

As for `Cc1c[nH]c(-c2cnc(NCCNc3ccc([N+](=O)[O-])cn3)nc2-c2ccc(Cl)cc2Cl)n1`, inhibition in [1] was half-maximal at 0.008 µM (IC50). Further, the concentration for a half-maximal effect (EC50) in data set [2] was found to be 0.29 µM. This compound registered a concentration at 20 min in data set [3] (plasma) of 19000 ng/mL.

`N#Cc1ccc(NCCNc2ncc(-c3ncc[nH]3)c(-c3ccc(Cl)cc3Cl)n2)nc1` registered an IC50 in [1] of 0.004 µM. For the same compound, the EC50 in data set [2] worked out at 0.51 µM. Moreover, the half-life in [4] is 33 min; in data set [6], 52 min; in data set [7], greater than 30 min; in [8] it was greater than 30 min. The Activity with Rattus norvegicus came out at 18%. The same compound had a bioavailability in data set [5] of 21%. This compound yielded a concentration at 20 min in data set [3] (plasma) of 29000 ng/mL.

Compound `N#Cc1ccc(-c2nc(NCCNc3ccc([N+](=O)[O-])cn3)ncc2-c2ncc[nH]2)cc1` gave an IC50 in data set [1] of 0.019 µM. Also, the EC50 in [2] was 5 µM. For the same compound, the concentration at 20 min in [3] (plasma) is 1000 ng/mL.

In turn, `N#Cc1ccc(-c2nc(NCCNc3ccc([N+](=O)[O-])cn3)ncc2-n2ccnc2)cc1` came in with an IC50 in [1] of 0.011 µM. Besides, the EC50 in [2] worked out at 1.3 µM. Moreover, the concentration at 20 min in data set [3] (plasma) amounted to 5000 ng/mL.

In the case of `CN(C)C(=N)NC(=N)N` [METFORMIN], the Time result in the data set filed under Mus musculus is recorded as “<=2 weeks”.

As for `Nc1nc(NCCNc2ncc(-c3ncc[nH]3)c(-c3ccc(Cl)cc3Br)n2)ccc1[N+](=O)[O-]`, half-maximal inhibition in data set [1] (IC50) required 0.006 µM. In data set [2], the EC50 was determined as 0.26 µM. In [3] (plasma), this compound came in with a concentration at 20 min of 13000 ng/mL. Moreover, the half-life in data set [7] and in data set [8] was greater than 30 min each time.

For the compound `O=[N+]([O-])c1ccc(NCCNc2ncc(-c3ncc[nH]3)c(-c3ccc(Cl)cc3Cl)n2)nc1`, in data set [1], the IC50 was 0.004 µM. The EC50 in data set [2] was determined as 0.37 µM. Besides, the Activity in the data set on Rattus norvegicus was 29%. Besides, the bioavailability in [5] came out at 33%. Moreover, the concentration at 20 min in data set [3] (plasma) was 97000 ng/mL. The half-life in [6] is 143 min; in data set [7], greater than 30 min; in [8] it was greater than 30 min.

With `Nc1nc(NCCNc2ncc(-n3ccnc3)c(-c3ccc(Cl)cc3Cl)n2)ccc1[N+](=O)[O-]`, the IC50 in [1] is 0.001 µM; in data set [10], 0.007 µM; in [11] it was 4 µM; in data set [12], greater than 10 µM; in [13], greater than 5 µM; against Angiopoietin-1 receptor, greater than 5 µM. The IC50 is greater than 5 µM in [14]; greater than 2 µM in data set [15]; greater than 1 µM in data set [16]; greater than 2 µM in [17]; greater than 2 µM against Insulin receptor; greater than 10 µM in data set [18]. The IC50 in data set [19] is greater than 5 µM; in data set [20], greater than 10 µM; in data set [21], greater than 5 µM; in data set [22], 0.0006 µM. For the same compound, the concentration for a half-maximal effect (EC50) amounted to 0.08 µM in data set [2] and 0.1 µM in data set [9]. The compound also showed a concentration at 20 min in [3] (in vivo) of 7000 ng/mL.

Regarding `Cc1c(C)c2c(c(C)c1O)CCC(C)(COc1ccc(CC3SC(=O)NC3=O)cc1)O2` (stereo not drawn) [TROGLITAZONE], the Time entry in the data set listed under Mus musculus is given as “<=2 weeks”.

As for `Cc1c[nH]c(-c2cnc(NCCNc3ccc([N+](=O)[O-])c(N)n3)nc2-c2ccc(Cl)cc2Cl)n1`, it took 0.002 µM to reach half-maximal inhibition in data set [1] (IC50). Besides, the EC50 in data set [2] worked out at 0.12 µM. Moreover, the Activity in the data set on Rattus norvegicus was 24%. In data set [5], this compound had a bioavailability of 7%. In addition, in data set [3] (plasma), the concentration at 20 min worked out at 10000 ng/mL. In [6], this compound displayed a half-life of 58 min.

For the compound `CN1CCN(c2cnc(NCCNc3ccc([N+](=O)[O-])c(N)n3)nc2-c2ccc(Cl)cc2Cl)C(=O)C1`, in [1], half-maximal inhibition (IC50) was put at 0.004 µM. For the same compound, the EC50 in data set [2] worked out at 0.03 µM. In data set [3] (plasma), the concentration at 20 min was found to be 4000 ng/mL.

In turn, `Cc1ccc(-c2nc(NCCNc3ccc([N+](=O)[O-])c(N)n3)ncc2-c2ncc[nH]2)c(Br)c1` came in with an IC50 in data set [1] of 0.004 µM. Besides, the EC50 in data set [2] was determined as 0.05 µM. Besides, the half-life in data set [7] and in data set [8] was greater than 30 min in each case.

On to `Nc1nc(NCCNc2ncc(-c3ncc[nH]3)c(-c3ccc(F)cc3Br)n2)ccc1[N+](=O)[O-]`, for which 0.004 µM corresponded to half-maximal inhibition in [1] (IC50). In data set [2], the EC50 came to 0.22 µM. In addition, the half-life in data set [7] and in [8] was greater than 30 min throughout.

`Nc1nc(NCCNc2ncc(-c3ncc[nH]3)c(-c3ccc(C(F)(F)F)cc3)n2)ccc1[N+](=O)[O-]` yielded an IC50 in data set [1] of 0.051 µM. Moreover, the 50% effective concentration (EC50) in data set [2] came to 5.92 µM. Further, the half-life in [7] and in [8] was greater than 30 min throughout.

`Nc1cnc(NCCNc2ccc([N+](=O)[O-])c(N)n2)nc1-c1ccc(Cl)cc1Cl` had an IC50 in data set [1] of 0.01 µM. For the same compound, the EC50 in data set [2] came out at 0.29 µM. In data set [3] (plasma), this compound showed a concentration at 20 min of 1000 ng/mL.

`Nc1nc(NCCNc2ncc(N3CCOCC3)c(-c3ccc(Cl)cc3Cl)n2)ccc1[N+](=O)[O-]` had an IC50 in data set [1] of 0.007 µM. The EC50 in [2] was found to be 0.07 µM. For the same compound, the concentration at 20 min in data set [3] (plasma) was 1000 ng/mL.
